Screens deposited in PubChem BioAssay by Johns Hopkins Ion Channel Center.
Only some compounds are listed: those with a hit (about 3.7% of all), similar ones and a draw of the others.
KCNQ1 pot: potentiators or activators of human KCNQ1 potassium channel. P51787. CHO-K1 KCNQ1, thallium flux FluxOR fluorescence; active compounds read high. B-score at 10 µM. 310,000 tested, 0.35% active. AID 2648;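 active = fluorescence ratio B-score, a plate-corrected score, at least three library SD, with initial intensity B-score within 5 SD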
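assay system = KCNQ1-transfected CHO-K1 cells | medium = assay buffer with matched DMSO | probe or stimulus = depolarizing K+/Tl+ stimulus, K2SO4 and Tl2SO4 each 12.5 mM in 5x stock | dosing = single dose | incubation = dye 90 min, compound 20 min, room temperature | detection = kinetic FluxOR fluorescence, 10 s baseline plus 110 s post-stimulus | evaluation = ratio B score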
Kir21 inh: Kir2.1 (mouse) channel inhibition; P35561; HEK293-Kir2.1, FluxOR thallium flux fluorescence; active compounds read low; B-score at 10 µM; 310,000 tested, 0.85% active; AID 1672;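 active = fluorescence ratio B-score at or below minus 3 SD of library scores, with starting-brightness B-score within 2 SD, cut at about -4.2 in these data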;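 also: channel flux triggered by added potassium and thallium sulfate stimulus; B-score of peak minus minimum fluorescence over baseline after thallium stimulus; more negative B-score means stronger Kir2.1 block with less thallium influx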
Target sequence (P35561 whole entry, looked up): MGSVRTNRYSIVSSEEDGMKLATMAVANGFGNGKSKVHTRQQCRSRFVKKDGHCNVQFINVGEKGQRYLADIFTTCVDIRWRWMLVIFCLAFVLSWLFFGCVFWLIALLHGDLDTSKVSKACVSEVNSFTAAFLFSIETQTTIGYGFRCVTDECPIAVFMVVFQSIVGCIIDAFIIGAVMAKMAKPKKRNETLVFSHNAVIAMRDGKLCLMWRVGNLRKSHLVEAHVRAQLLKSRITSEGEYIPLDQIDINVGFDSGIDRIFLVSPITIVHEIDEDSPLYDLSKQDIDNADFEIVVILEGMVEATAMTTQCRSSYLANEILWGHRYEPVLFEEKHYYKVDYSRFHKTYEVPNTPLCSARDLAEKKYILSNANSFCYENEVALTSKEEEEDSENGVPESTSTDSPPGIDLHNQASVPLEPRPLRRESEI
KCNK9 inh: human KCNK9 channel inhibition; HEK293 KCNK9, FluxOR thallium flux fluorescence; active compounds read low; B-score at 10 µM; 310,000 tested, 1.2% active;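 active = ratio B-score over 3 SD below the library mean, with starting fluorescence within 5 SD of its mean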;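 also: negative B-score means less thallium flux so channel inhibition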
hERG protect: shields human hERG channel from block by proarrhythmic agents; Q12809; 310,000 tested, 0.51% active; activation (rescue from dofetilide block), less the hit threshold, % at 10 µM; CHO-hERG, FluxOR thallium flux, dofetilide IC70 present; AID 1511;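 active = activation above the mean of controls blocked by dofetilide plus 5 SD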;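 also: thallium influx through hERG after potassium depolarization seen as dye fluorescence rise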
KCNK3 inh: human KCNK3 channel inhibition, primary screen; CHO-KCNK3 thallium flux, FluxOR fluorescence; active compounds read low; B-score at 10 µM; 340,000 tested, 0.84% active;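 active = B-score under library mean minus 4 SD, starting fluorescence ratio at most library mean plus 5 SD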;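 also: more negative B-score means stronger inhibition of thallium flux through KCNK3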
KCNQ1 inh: human KCNQ1 channel inhibition; P51787; CHO-K1 KCNQ1, FluxOR thallium flux fluorescence; active compounds read high; B-score at 10 µM; 310,000 tested, 1.3% active;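 active = compounds whose thallium flux B-score, printed positive for inhibition, exceeds three library SD while starting fluorescence stays within three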;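 also: channel opened by potassium depolarization with thallium stimulus after 20 min compound exposure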
Of the large screens only hits and unclear results are named; the others gave an inactive call.

O=C(COC(=O)c1cccnc1Cl)NCc1ccc2c(c1)OCO2	none
O=C(NC(=S)Nc1ccccc1F)C1CCCCC1	none
O=S(=O)(Nc1cccc(CCc2ccccn2)c1)c1ccc(Cl)cc1	Kir21 inh -9.2
CC1CCCCC1NCC(=O)NCc1ccc(F)cc1 (stereo unspecified)	hERG protect 4.7
O=C(Nc1csnn1)c1csnn1	none
CCOC(=O)c1sc(=NC(=O)/C=C/c2ccccc2)n(C)c1C	KCNQ1 inh 12
CC1CCCC(NC(=S)NC(=O)c2ccccc2Br)C1C (stereo unspecified)	KCNQ1 pot 8, hERG protect 7.2
O=C(Nc1cccc(-c2nc3ccccc3s2)c1)c1cc(=O)c2ccccc2o1	none
CCOC(=O)c1c(NC(=O)CCCC(=O)O)sc2c1CCC2	none
Cc1noc(C)c1S(=O)(=O)NCc1cccc(Cl)c1	KCNK3 inh -11 (no result: KCNQ1 pot, Kir21 inh, KCNK9 inh, hERG protect, KCNQ1 inh)
COc1ccc(NC(=O)CN2C(=O)S/C(=C/c3cccn3-c3ccc(C(=O)O)cc3)C2=O)cc1	hERG protect 15.7
Cc1ccc(C(=O)CC(=O)c2cccc(F)c2)c(O)c1	KCNQ1 pot 16, hERG protect 10
O=C(COC(=O)/C=C/c1ccc2c(c1)OCO2)NC1CC1	hERG protect 5.4
Cc1nc(N2CCN(c3ccccn3)CC2)c2c(C)c(C(=O)Nc3c(F)cc(F)cc3Br)sc2n1	KCNQ1 inh 6
O=C(Nc1ccccc1OC(=O)c1ccccc1)c1ccccc1	none (no result: KCNQ1 pot, Kir21 inh, KCNK9 inh, hERG protect, KCNQ1 inh)
Fc1ccccc1-c1nc(NC2CCCC2)c2ccccc2n1	KCNQ1 inh 6
O=C(Nc1ccc(F)c(Cl)c1)c1cc(-c2ccco2)on1	none
COCCCNC(=S)N1CCN(c2nc3ccccc3s2)CC1	none
CC(C)CC1NC(=O)N(CC(=O)Nc2ccc3c(c2)OCCO3)C1=O (stereo unspecified)	none (no result: KCNQ1 pot, Kir21 inh, KCNK9 inh, hERG protect, KCNQ1 inh)
CCOC(=O)/C(=N/Nc1ccc(Br)cc1)N1CC(C)OC(C)C1 (stereo unspecified)	KCNK3 inh -8.7 (no result: KCNQ1 pot, Kir21 inh, KCNK9 inh, hERG protect, KCNQ1 inh)
O=C(NCc1ccc(Cl)cc1)N1CCN(Cc2ccccc2)CC1	none
O=C(N=Nc1c(O)[nH]c2ccc([N+](=O)[O-])cc12)c1cc(-c2ccccc2Cl)nc2ccccc12	hERG protect 15.3
O=c1[nH]oc2cc(Cl)ccc12	none
CCN(CC)S(=O)(=O)c1ccc(Cl)c(C(=O)Nc2ccc(Cl)cc2[N+](=O)[O-])c1	KCNK9 inh -6.62
CCc1ccc(NC(=O)c2cc3c(C)nc4ccccc4c3o2)cc1	KCNQ1 inh 6
CCN1CCN(Cc2c(O)ccc3c(=O)c(-c4ccccc4OC)coc23)CC1	none
O=C(NCc1nnc(SCC(=O)N2CCCc3ccccc32)n1-c1ccccc1)c1cccc2ccccc12	none
COc1ccc(OCCC(=O)OCC(=O)Nc2cccc(S(=O)(=O)N3CCCCC3)c2)cc1	none (no result: KCNQ1 pot, Kir21 inh, KCNK9 inh, hERG protect, KCNQ1 inh)
Cc1ccc(-c2nnc(SCC(=O)Nc3ccccc3N3CCOCC3)o2)cc1	none
CC1(C(=O)Nc2cccc(C(F)(F)F)c2)CO1 (stereo unspecified)	none (no result: KCNK3 inh)
CN1CCN(C2=C(NS(=O)(=O)c3cccs3)C(=O)c3ccccc3C2=O)CC1	none
COc1ccc(C(CNC(=O)C(C)c2ccc3cc(OC)ccc3c2)N(C)C)cc1 (stereo unspecified)	Kir21 inh -4.9
CCOc1ccc(C(=O)NC(=S)N(Cc2ccccc2)Cc2ccccc2)cc1	KCNQ1 pot 75, hERG protect 27
NNC(=O)C(=O)/C=C1\NC2(CCCC2)Cc2ccccc21	none
O=C(c1cc(COc2cccc(C(F)(F)F)c2)on1)N1C[C@H]2CC[C@H]1C2	none
CC1=CC(=O)N(c2cccc(C(F)(F)F)c2)C1c1ccc(Cl)cc1 (stereo unspecified)	KCNK9 inh -7.7
Cc1cc(C)nc(Sc2ccc(/C=C(\C#N)C(=O)Nc3ccccc3)o2)n1	none
CCCC(=O)Nc1ccc(OCC(O)CNC(C)C)c(C(C)=O)c1 (stereo unspecified)	KCNQ1 pot 9
COc1ccc(-c2nn(-c3ccccc3)cc2C(=O)NC(=S)NNC(=O)c2ccncc2)cc1	hERG protect 17
O=C(N/N=C/c1ccncc1)c1cccs1	none
Cc1ccc(NC(=O)c2cccs2)cc1S(=O)(=O)Nc1cccc(Cl)c1	KCNK9 inh -7.8
COc1cc(NC(=O)Nc2cccc([N+](=O)[O-])c2)cc(OC)c1	none
